Assay outcomes from PubChem.
TCR-CD3 inh: inhibitors of human TCR-CD3 interaction, primary screen, biochemical, fluorescence, TAMRA-labeled TCR probe; AID 651800, 2012; T-cell receptor (TCR); inhibition, % at 9.4 µM; 360,000 tested, 0.37% active; in the data active = inhibition above about 19%;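 also: recombinant mutant TCR 2C K166C tagged with TAMRA read by polarization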
HTRA1 inhibitor: HTRA1 serine protease inhibitors, primary screen, biochemical, fluorescence polarization, HTS; inhibition, % at 5.96 µM; 340,000 tested, 0.5% active; recombinant HTRA1, FP-rhodamine activity-based probe; Q92743; in the data active = inhibition above about 36%
SIAE primary: human SIAE inhibitors, primary screen, biochemical, fluorescence polarization, FP-Rh probe, 1536-well HTS; Sialate O-acetylesterase (Homo sapiens), Q9HAT2; SIAE FP-Rh probe binding; inhibition, % at 9.66 µM; 370,000 tested, 0.69% active; AID 1053197, 2014;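 active = inhibition above a cutoff: mean of compounds within the control limits plus 3 SD of those, cut at about 17% in these data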
Target sequence (Q9HAT2 whole entry, looked up): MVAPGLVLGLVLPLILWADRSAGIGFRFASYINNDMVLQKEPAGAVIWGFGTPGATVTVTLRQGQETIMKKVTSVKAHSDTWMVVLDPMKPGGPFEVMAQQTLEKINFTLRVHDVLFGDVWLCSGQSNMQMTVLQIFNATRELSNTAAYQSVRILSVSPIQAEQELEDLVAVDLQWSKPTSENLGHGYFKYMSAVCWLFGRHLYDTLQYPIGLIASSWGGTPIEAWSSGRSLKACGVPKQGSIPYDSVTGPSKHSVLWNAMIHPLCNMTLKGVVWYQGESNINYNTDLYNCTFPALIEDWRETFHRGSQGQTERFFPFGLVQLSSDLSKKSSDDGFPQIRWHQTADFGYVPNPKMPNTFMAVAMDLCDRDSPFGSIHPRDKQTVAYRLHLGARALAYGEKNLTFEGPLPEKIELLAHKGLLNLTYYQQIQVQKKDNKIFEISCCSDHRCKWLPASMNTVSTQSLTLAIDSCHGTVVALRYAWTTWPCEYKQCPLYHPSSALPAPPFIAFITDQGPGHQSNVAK
DDE Tn7 FP inh: inhibitors of Tn7 peptide binding to fibrin DD(E), primary screen, biochemical, fluorescence polarization, human fibrin, Tn7 probe; Fibrinogen beta chain (Homo sapiens), P02675; FP displacement of FITC-Tn7 peptide from fibrin DD(E); 0% = median of compound wells per plate; inhibition, % at 8.3 µM; 370,000 tested, 0.13% active;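 active = inhibition above the mean of compounds falling within the control limits plus 3 SD of them, cut at about 14% in these data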
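Test system: human clot-derived fibrin DD(E) complex / Quantity: 2 µM final DD(E) protein / Incubation: 10 min plus 3 h, room temperature / Measured by: fluorescence polarization / Benchmarks: high control of 10 µM Aha-Tn7 peptide / Replicates: singlicate testing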
ABHD4 inh: ABHD4 inhibitors, primary screen, biochemical, fluorescence polarization, mouse; (Lyso)-N-acylphosphatidylethanolamine lipase (Mus musculus), Q8VD66; purified mABHD4, FP-Rh probe fluorescence polarization; inhibition, % at 8.92 µM; 370,000 tested, 0.54% active;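 active = inhibition exceeding the mean over every tested compound plus 3 SD, cut at about 30% in these data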
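Assay system: mABHD4 protein; medium: HEPES pH 7.0, NaCl, Pluronic buffer; dosing: 8.92 µM, single dose; schedule: 45 min + 60 min at 25 °C; signal: FP readout, ex 525 nm / em 598 nm; read-out: normalized percent inhibition of probe labeling; repeats: single replicate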
Tn6 DDE FP: inhibitors of Tn6 peptide binding to fibrin DD(E), primary screen, biochemical, fluorescence polarization, human fibrin, Tn6 probe | Fibrinogen beta chain (Homo sapiens), P02675 | inhibition, % at 8.3 µM | 370,000 tested, 0.21% active | Fibrin DD(E) TRITC-Tn6 fluorescence polarization displacement | AID 720509, 2013;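 active = inhibition above a per-campaign cutoff: mean of compounds within control limits plus 3 SD, cut at about 15% in these data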
SIAE inh conf: human SIAE inhibitors, retest, confirmation, biochemical, fluorescence polarization, FP-Rh probe, triplicate | shares compounds with SIAE primary | SIAE FP-Rh activity-based probe | inhibition, % at 9.66 µM | 2,300 tested, 13% active | AID 1117263, 2014;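 active = mean inhibition of the replicates above the hit cutoff set in the primary screen, cut at about 17% in these data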;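 also: inhibitors lower polarization as more probe stays unbound to SIAE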
Numbers stand for hits; - = inactive; . = not tested or not shown. Sampled rows, rich in hits. Any-hit rate of the full collection: about 1.8%.

SMILES	TCR-CD3 inh	HTRA1 inhibitor	SIAE primary	DDE Tn7 FP inh	ABHD4 inh	Tn6 DDE FP	SIAE inh conf
COc1ccc(COCC(O)CN2CCc3ccccc3C2)cc1OC (stereo not drawn)	-	-	20	-	-	-	-
CCOC(=O)/C(C)=N/Nc1nc(-c2ccc(NC(C)=O)cc2)cs1	-	.	20.3	-	-	-	-
CC(Sc1nnc(NCc2ccccc2)s1)C(=O)Nc1ccc2c(c1)C(=O)c1ccccc1C2=O (stereo not drawn)	-	-	17.9	-	-	-	-
Fc1ccc2nc(Nc3nc4cc5c(cc4s3)OCO5)sc2c1	-	-	24.6	-	-	-	-
Brc1ccc(-c2csc3[n+]2CCCCC3)cc1	-	-	-	-	-	-	.
Cc1ccc(C)c(OCCC(=O)OCC(=O)N(C)c2c(N)n(Cc3ccccc3)c(=O)[nH]c2=O)c1	-	-	17.6	-	-	-	-
COc1cccc(C2CC=C(C(=O)O)CN2S(=O)(=O)c2ccc(C)cc2)c1 (stereo not drawn)	.	.	-	-	-	-	.
C[C@H](O)[C@@H]1CN2CCc3c([nH]c4c(-c5ccccc5)cccc34)[C@@H]2C[C@@H]1N(C)C(=S)Nc1ccc(C#N)cc1	.	.	-	-	-	-	.
CC(c1ccccc1)N1CC[C@H]2C=CC[C@@H](C(=O)Nc3cccc(Cl)c3)[C@H]2C1=O (stereo partly drawn)	.	.	-	-	-	-	.
O=C(CCl)Nc1c(C(=O)Nc2ccc3c(c2)OCCO3)oc2ccccc12	-	-	20	-	-	-	-
CCC1(c2ccccc2)NC(=S)N(c2cccc(C)c2C)N1 (stereo not drawn)	-	-	17	-	-	-	-
CC1CCC2(CCC(=O)N2CCCOC(=O)NC(C)(C)C)CC1 (stereo not drawn)	.	.	47	-	-	-	-
CCOc1ccc(Oc2ccc(NC(=O)CSc3nncn3C)cc2)cc1	-	-	19	-	-	-	-
COc1cccc(Nc2nc(CN)cs2)n1	-	.	22	-	-	-	-
COCCn1c(N)c(C#N)c2nc3ccccc3nc21	-	-	19.0	-	-	-	-
COC(=O)CSc1nnc(-c2ccc(NS(=O)(=O)c3c(C(C)C)cc(C(C)C)cc3C(C)C)cc2)o1	.	.	-	-	-	-	.
CC1(C)CC(=O)c2cc(N=C/C(C(=O)c3ccccc3)=C(\O)c3ccccc3)c(=O)oc2C1	-	-	17	-	-	-	-
CCCCn1c(N)c(N(CCOC)C(=O)C2CCN(S(=O)(=O)c3ccc(C)cc3)CC2)c(=O)[nH]c1=O	-	-	-	-	-	-	.
CCCOc1ccc(N2C(=O)CC(N(O)c3ccccc3)C2=O)cc1 (stereo not drawn)	-	-	-	-	-	-	.
C#CCOCCOCCOCCNc1nc(N2CCN(C(=O)[C@H]([C@@H](C)CC)n3cc(CCCCN)nn3)CC2)nc(N2CCN(C(=O)[C@H](Cc3ccc(O)cc3)n3cc(CCO)nn3)CC2)n1	.	.	-	-	-	-	.
Nc1ccc(C2=Nc3cccc4cccc(c34)N2)cc1	-	-	24	-	-	-	-
C/C(=C/c1nc(N)n(Cc2ccccc2)c1Cc1ccccc1)Cn1[nH]c(=O)n(-c2ccccc2)c1=O	.	.	-	-	-	-	.
CCOC(=O)C(NC(=O)CC)(N1CCc2ccccc2C1)C(F)(F)F (stereo not drawn)	-	-	20	-	-	-	-
C=CCNC(=O)CN(Cc1ccccc1)S(=O)(=O)c1ccc(C)cc1	-	-	-	-	-	-	.
O=C1c2ccccc2C(Nc2ccc3c(c2)OCO3)N1Cc1ccco1 (stereo not drawn)	-	-	19	-	-	-	-
SMILES	TCR-CD3 inh	HTRA1 inhibitor	SIAE primary	DDE Tn7 FP inh	ABHD4 inh	Tn6 DDE FP	SIAE inh conf
Cc1ccc(OC(=S)Nc2ccc(F)cc2)cc1	-	-	-	-	-	-	.
COc1cc(NC(=O)c2[nH]c(C)c(C(C)=O)c2C)c(OC)cc1Cl	.	.	-	-	-	-	.
CC(C)(C)c1ccc(-c2nnc(SCC(=O)c3ccc4ccccc4c3)n2-c2ccc(Cl)cc2)cc1	.	.	-	-	-	-	.
Cn1cc(S(=O)(=O)N2CCN(c3ccccc3)CC2)c(=O)n(C)c1=O	-	-	60.3	-	-	-	-
CCOC(=O)c1c(/N=C/C2=C(O)CCCC2=O)sc(C)c1C	-	-	18	-	-	-	-
COc1ccc(Nc2ncnc3sc(-c4ccccc4)cc23)cc1OC	-	-	23	-	-	-	-
C=CCN1C(=O)[C@H](CC(=O)NCC23CC4CC(CC(C4)C2)C3)[C@@]2(C(=O)OCC)CCCC=C12	.	.	-	-	-	-	.
O=C(Nc1ccccc1)Nc1nnc([C@@H]2C[C@H](O)[C@@H](CO)O2)s1	-	.	47	-	-	-	-
CCN(CC)S(=O)(=O)c1cc(Br)ccc1OC	-	-	18	-	-	-	-
COc1cccc(C2=Nc3cccc4cccc(c34)N2)c1	-	-	22	-	-	-	-
CCCCN1CC(N2CCCC2)CS1(=O)=O (stereo not drawn)	-	.	-	-	-	-	.
CC(C)(C)C(=O)OC12CCCN(C1)/C(=C/c1ccc(C#N)cc1)C2 (stereo not drawn)	.	.	39	-	-	-	-
Nc1nc(-c2ccc(NC(=O)c3ccco3)cc2)cs1	-	-	-	-	-	-	.
COc1ccc(/C=N\NC(=O)/C(=C\Nc2nccc(C)n2)NC(=O)c2ccccc2)cc1	-	-	-	-	-	-	.
Fc1ccc(C(c2ccc(F)cc2)N2CCN(C/C=C/c3ccccc3)CC2)cc1	-	-	-	-	-	-	.
COc1ccc(N=Nc2cc(C)c(O)c(CN3CCCCC3)c2)cc1	-	-	-	-	-	-	.
O=[N+]([O-])c1cccc(CN2CCN(c3cccc4[nH]ccc34)CC2)c1	-	-	20	-	-	-	-
O=C(Nc1ccc(F)cc1)Nc1nnc([C@@H]2C[C@H](O)[C@@H](CO)O2)s1	-	.	-	-	-	-	.
COc1cc(-c2nnc(CSc3nnc(Nc4ccc(Oc5ccccc5)cc4)s3)o2)cc(OC)c1OC	-	-	19.4	-	-	-	-
CCCCCCN1CCS(=O)(=O)N(Cc2ccc(C)cc2)C(C(=O)OC)C1 (stereo not drawn)	.	.	-	-	-	-	.
Cc1cc(C)nc(SCCS(=O)(=O)Cc2ccc(Cl)cc2)n1	-	-	19.7	-	-	-	-
CN1CCC(N[C@@H](Cc2c[nH]c3ccccc23)C(=O)NCCCc2ccccc2)(C(=O)NCCc2c[nH]c3ccccc23)CC1	.	.	-	-	-	-	.
